Laboratory results published in ChEMBL document CHEMBL5608261, “Pharmacophore Establishment and Optimization of Saturated 1,6-Naphthyridine-Fused Quinazolinones that Inhibit Meningoencephalitis-Causing Naegleria fowleri” (J Med Chem, 2024).
pEC50: −log10 of the molar value. In brackets after ≈: the same amount, converted by molar mass.

What was measured:
[1] = test system: SH-SY5Y; test: Cytotoxicity against human SH-SY5Y cells assessed as reduction in cell viability incubated for 72 hrs by CellTiter-Glo assay; format: toxicity, cell-based; settings: sh-sy5y, 72 h
In short: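 SH-SY5Y cells at 2000 per well attached overnight at 37 °C. Compound from 20 mM DMSO stocks was added in triplicate as a dose series starting at 20 μM, with doxorubicin as positive control.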

[2] = test system: Naegleria fowleri; test: Anti-ameobic activity against Naegleria fowleri Nf69 (ATCC 30215) trophozoites assessed as inhibition of amoeba growth incubated for 48 hrs by CellTiter-Glo assay; format: functional, organism-based
In short: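 Axenic Nf69 trophozoites were seeded at 1 × 10^4 cells/mL in Nelson's complete medium with 10% heat-inactivated FBS. Compound was added at 20 to 0.375 μM (lower ranges for very potent compounds), with vehicle controls, for 48 h at 37 °C and 5% CO2. CellTiter-Glo luminescence gave % growth inhibition versus controls, and triplicate means were fitted to dose–response curves for EC50.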

[3] = Selectivity index, ratio of CC50 for cytotoxicity against human SH-SY5Y cells to EC50 for anti-amoebic activity against Naegleria fowleri Nf69 (ATCC 30215) assessed as inhibition of amoeba growth; format: toxicity, cell-based; settings: for selectivity ratio: SH-SY5Y cells, read-out: Ratio CC50/EC50
[4] = Kinetic solubility of compound at pH 7.4 incubated for 24 hrs by HPLC analysis; format: physicochemical; settings: buffer, pH 7.4, read-out: Kinetic_solubility
[5] = Metabolic stability in CD-1 mouse liver microsomes assessed as half-life incubated for 60 mins by LC-MS/MS analysis; format: ADME, Microsome; settings: 1 h
In short: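 Half-life measured in CD-1 mouse liver microsomes with NADPH over a 60 min exposure.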

[6] = Naegleria fowleri, Nf69 (ATCC 30215), 48 h

Compound	CC50 [1]	pEC50 [2, 6]	further results
COc1cc(Cl)cc2c(=O)n3c(nc12)[C@H]1CCCN(C)[C@@H]1CC3 (racemic)	> 20 µM	< 5.00	–
CN1CCC[C@H]2c3nc4ccc(F)cc4c(=O)n3CC[C@H]21 (racemic)	–	< 5.00	–
CN1CCC[C@H]2c3nc4cnccc4c(=O)n3CC[C@H]21 (racemic)	–	< 5.00	–
CN1CCC[C@@H]2c3nc4cc(Cl)ccc4c(=O)n3CC[C@H]21 (racemic)	> 20 µM	5.22	–
COc1cc2nc3n(c(=O)c2cc1C#N)CC[C@@H]1[C@@H]3CCCN1C (racemic)	> 20 µM	5.42	–
CN1CCC[C@@H]2c3nc4ccc(F)cc4c(=O)n3CC[C@H]21 (racemic)	> 20 µM	< 5.00	–
CN1CCC[C@H]2c3nc4cc(-c5ccccc5)c(Cl)cc4c(=O)n3CC[C@H]21 (racemic)	> 20 µM	5.47	–
CN1CCC[C@H]2c3nc4cc(Cl)c(Cl)cc4c(=O)n3CC[C@H]21 (racemic)	–	6.59	–
COc1cc2nc3n(c(=O)c2cc1Cl)CC[C@@H]1[C@@H]3CCCN1CC(C)C (racemic)	1.8 µM	–	Ratio CC50/EC50 [3]: 10.6; pEC50 [2]: 6.77
CN1CCC[C@H]2c3nc4ccccc4c(=O)n3CC[C@H]21 (racemic)	–	< 5.00	–
CN1CCC[C@H]2c3nc4cc(Cl)ccc4c(=O)n3CC[C@H]21 (racemic)	–	< 5.00	–
CN1CCC[C@H]2c3nc4cc(Cl)c(C(F)(F)F)cc4c(=O)n3CC[C@H]21 (racemic)	> 20 µM	6.57	–
CN1CCC[C@H]2c3nc4ccc(C(F)(F)F)cc4c(=O)n3CC[C@H]21 (racemic)	–	6.02	–
COc1cc2nc3n(c(=O)c2cc1Cl)CC[C@H]1[C@H]3CCCN1CC(C)C	1 µM	7.57	selectivity ratio [3]: 38; solubility kinetic at 24 h [4]: 2.6 µM (≈ 0.977 µg/mL)
O=c1c2cc(Cl)c(Cl)cc2nc2n1CC[C@H]1NCCC[C@H]21 (racemic)	> 20 µM	5.80	–
COc1ccc2c(=O)n3c(nc2c1)[C@@H]1CCCN(C)[C@@H]1CC3 (racemic)	–	5.74	–
O=c1c2cc(Cl)c(Cl)cc2nc2n1CC[C@@H]1[C@@H]2CCCN1Cc1ccccc1 (racemic)	> 20 µM	6.14	–
COc1cc2nc3n(c(=O)c2cc1Cl)CC[C@@H]1[C@@H]3CCCN1C (racemic)	> 20 µM	6.37	–
COCCN1CCC[C@@H]2c3nc4cc(Cl)c(Cl)cc4c(=O)n3CC[C@H]21 (racemic)	10 µM	7.64	selectivity ratio [3]: 435; t1/2 [5]: 17 min
COc1ccc2nc3n(c(=O)c2c1)CC[C@@H]1[C@@H]3CCCN1C (racemic)	–	5.14	–
CN1CCC[C@@H]2c3nc4cc(Cl)c(C(F)(F)F)cc4c(=O)n3CC[C@H]21 (racemic)	–	6.47	–

Compound	CC50 [1]	pEC50 [2, 6]	further results
CN1CCC[C@H]2c3nc4cc(Cl)c(Cl)cc4c(=O)n3CC[C@@H]21	–	5.59	selectivity ratio [3]: > 7.7
O=c1c2cc(Cl)c(Cl)cc2nc2n1CC[C@@H]1[C@@H]2CCCN1Cc1ccncc1 (racemic)	> 20 µM	6.32	–
CN(C)C(=O)CN1CCC[C@@H]2c3nc4cc(Cl)c(Cl)cc4c(=O)n3CC[C@H]21 (racemic)	> 20 µM	6.52	–
Cc1ccc2nc3n(c(=O)c2c1)CC[C@@H]1[C@H]3CCCN1C (racemic)	> 20 µM	5.55	–
CN1CCC[C@H]2c3nc4cccc(Cl)c4c(=O)n3CC[C@H]21 (racemic)	–	< 5.00	–
CN1CCC[C@H]2c3nc4cc(F)ccc4c(=O)n3CC[C@H]21 (racemic)	–	< 5.00	–
Cc1cccc2nc3n(c(=O)c12)CC[C@@H]1[C@H]3CCCN1C (racemic)	–	< 5.00	–
CN1CCC[C@@H]2c3nc4cc(C(F)(F)F)ccc4c(=O)n3CC[C@H]21 (racemic)	–	6.00	–
CN1CCC[C@@H]2c3nc4ccc(C#N)cc4c(=O)n3CC[C@H]21 (racemic)	–	6.17	–
COc1ccc2nc3n(c(=O)c2c1)CC[C@@H]1[C@H]3CCCN1C (racemic)	> 20 µM	< 5.00	–
O=c1c2cc(Cl)c(Cl)cc2nc2n1CC[C@@H]1[C@@H]2CCCN1CC1CC1 (racemic)	4.8 µM	8.70	selectivity ratio [3]: 2400; t1/2 [5]: 18.3 min
O=C(c1ccccc1)N1CCC[C@@H]2c3nc4cc(Cl)c(Cl)cc4c(=O)n3CC[C@H]21 (racemic)	> 20 µM	< 5.00	–
CN1CCC[C@H]2c3nc4ccc(C#N)cc4c(=O)n3CC[C@H]21 (racemic)	> 20 µM	5.68	–
CN1CCC[C@@H]2c3nc4cc(-c5ccccc5)c(Cl)cc4c(=O)n3CC[C@H]21 (racemic)	9.4 µM	5.68	–
CN1CCC[C@H]2c3nc4ccc(Cl)cc4c(=O)n3CC[C@H]21 (racemic)	–	5.66	–
CN1CCC[C@@H]2c3nc4cnccc4c(=O)n3CC[C@H]21 (racemic)	–	< 5.00	–
O=c1c2cc(Cl)c(Cl)cc2nc2n1CC[C@@H]1[C@@H]2CCCN1Cc1ccccn1 (racemic)	> 20 µM	5.60	–
CN1CCC[C@@H]2c3nc4cccc(Cl)c4c(=O)n3CC[C@H]21 (racemic)	> 20 µM	< 5.00	–
CN(C)CC(=O)N1CCC[C@@H]2c3nc4cc(Cl)c(Cl)cc4c(=O)n3CC[C@H]21 (racemic)	> 20 µM	6.14	–
O=c1c2cc(Cl)c(Cl)cc2nc2n1CC[C@@H]1[C@@H]2CCCN1Cc1cnccn1 (racemic)	> 20 µM	7.30	–
CN1CCC[C@H]2c3nc4ccc(Cl)cc4c(=O)n3CC[C@@H]21	–	5.40	selectivity ratio [3]: > 5

Compound	CC50 [1]	pEC50 [2, 6]	further results
O=c1c2cc(Cl)c(Cl)cc2nc2n1CC[C@@H]1[C@@H]2CCCN1CC1CCOCC1 (racemic)	> 20 µM	8.15	t1/2 [5]: 67.2 min
Cc1ccc2nc3n(c(=O)c2c1)CC[C@@H]1[C@@H]3CCCN1C (racemic)	–	5.51	–
O=C(C1CCOCC1)N1CCC[C@@H]2c3nc4cc(Cl)c(Cl)cc4c(=O)n3CC[C@H]21 (racemic)	> 20 µM	< 5.00	–
CN1CCC[C@@H]2c3nc4cc(F)ccc4c(=O)n3CC[C@H]21 (racemic)	> 20 µM	< 5.00	–
CN1CCC[C@H]2c3nc4cc(C(F)(F)F)ccc4c(=O)n3CC[C@H]21 (racemic)	> 20 µM	5.16	–
CC(C)NCCN1CCC[C@@H]2c3nc4cc(Cl)c(Cl)cc4c(=O)n3CC[C@H]21 (racemic)	6.4 µM	6.89	selectivity ratio [3]: 49
O=c1c2cc(Cl)c(Cl)cc2nc2n1CC[C@@H]1[C@@H]2CCCN1Cc1cccnc1 (racemic)	> 20 µM	9.70	t1/2 [5]: 21.9 min
COc1cc(Cl)cc2c(=O)n3c(nc12)[C@@H]1CCCN(C)[C@@H]1CC3 (racemic)	–	< 5.00	–
COc1ccc2c(=O)n3c(nc2c1)[C@H]1CCCN(C)[C@@H]1CC3 (racemic)	> 20 µM	5.82	–
CN1CCC[C@H]2c3nc4ccc(C(F)(F)F)cc4c(=O)n3CC[C@@H]21	–	5.37	selectivity ratio [3]: > 4.7
CC(C)OCCN1CCC[C@@H]2c3nc4cc(Cl)c(Cl)cc4c(=O)n3CC[C@H]21 (racemic)	> 20 µM	9.40	t1/2 [5]: 9.8 min
COc1cc2nc3n(c(=O)c2cc1Cl)CC[C@@H]1[C@@H]3CCCN1CC(C)C	> 20 µM	–	Ratio CC50/EC50 [3]: > 32.3; pEC50 [2]: 6.21
CN1CCC[C@@H]2c3nc4ccccc4c(=O)n3CC[C@H]21 (racemic)	> 20 µM	< 5.00	–
CC(C)(C)C(=O)N1CCC[C@@H]2c3nc4cc(Cl)c(Cl)cc4c(=O)n3CC[C@H]21 (racemic)	> 20 µM	< 5.00	–
Cc1cccc2nc3n(c(=O)c12)CC[C@@H]1[C@@H]3CCCN1C (racemic)	> 20 µM	< 5.00	–
CC(C)CN1CCC[C@@H]2c3nc4cc(Cl)c(Cl)cc4c(=O)n3CC[C@H]21 (racemic)	> 20 µM	8.15	t1/2 [5]: 19.7 min
CC(C)N1CCC[C@@H]2c3nc4cc(Cl)c(Cl)cc4c(=O)n3CC[C@H]21 (racemic)	> 20 µM	7.40	t1/2 [5]: 41.1 min
O=C(N1CCOCC1)N1CCC[C@@H]2c3nc4cc(Cl)c(Cl)cc4c(=O)n3CC[C@H]21 (racemic)	> 20 µM	< 5.00	–
COc1cc2nc3n(c(=O)c2cc1Cl)CC[C@@H]1[C@H]3CCCN1C (racemic)	–	6.42	–
CN(C)CCN1CCC[C@@H]2c3nc4cc(Cl)c(Cl)cc4c(=O)n3CC[C@H]21 (racemic)	8 µM	6.74	selectivity ratio [3]: 44
